Test results as given in ChEMBL document CHEMBL5329191, “Optimization of the 2-arylquinazoline-4(3H)one scaffold for a selective and potent antitrypanosomal agent: modulation of the mechanism of action through chemical functionalization” (RSC Med Chem, 2023).
Values after ≈ are worked out from the molar mass of the structure shown. Active and inactive are the calls of the source. No cut-off for these calls is given here.

Assays:
Leishmania infantum [1] = test: Antileishmanial activity against Leishmania infantum promastigotes; format: functional, organism-based
Trypanosoma cruzi [2] = test: Antitrypanosomal activity against of Trypanosoma cruzi epimastigotes; format: functional, organism-based
[3] = Solubility of the compound by UV-Vis spectroscopy; format: physicochemical
Method in brief: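 Solubility in μM was determined by UV-Vis spectroscopy.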

[4] = Cytotoxicity against mouse J774.1 cells; format: toxicity, cell-based
Method in brief: (§1)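 Cytotoxicity (CC50) was measured on murine J774.1A macrophages. Selectivity index is CC50 divided by parasite IC50 (promastigote, epimastigote or axenic amastigote). Values are the mean of three independent experiments.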

[5] = Selectivity index, ratio of CC50 for mouse J774.1 cells to IC50 for Leishmania infantum promastigotes; format: toxicity; details: read-out: Ratio CC50/IC50; method in brief: as §1
[6] = Selectivity index, ratio of CC50 for mouse J774.1 cells to IC50 for Trypanosoma cruzi epimastigotes; format: toxicity; details: read-out: Ratio CC50/IC50; method in brief: as §1
Leishmania infantum [7] = test: Antileishmanial activity against Leishmania infantum axenic amastigotes; format: functional, organism-based
[8] = Selectivity index, ratio of CC50 for mouse J774.1 cells to IC50 for Leishmania infantum amastigotes; format: toxicity; details: read-out: Ratio CC50/IC50; method in brief: as §1
Leishmania infantum [9] = test: Induction of NO production in Leishmania infantum promastigotes by Griess method; format: functional, organism-based
Method in brief: (§2)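 NO production in parasite cultures was measured at three test concentrations, either 25, 50 and 100 μM or 1, 5 and 10 μM depending on the compound.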

Trypanosoma cruzi [10] = test: Induction of NO production in Trypanosoma cruzi epimastigotes by Griess method; format: functional, organism-based; method in brief: as §2
Leishmania infantum [11] = test: Induction of NO production in Leishmania infantum promastigotes at highest concentration by Griess method; format: functional; method in brief: as §2
Trypanosoma cruzi [12] = test: Induction of NO production in Trypanosoma cruzi epimastigotes at highest concentration by Griess method; format: functional; method in brief: as §2
Leishmania infantum [13] = test: Induction of ROS production in Leishmania infantum promastigotes by DCFH-DA staining based flow cytometry analysis; format: functional, organism-based
Method in brief: (§3)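 Oxidative stress in parasite cultures was read fluorometrically with the 2,7-dichlorodihydrofluorescein diacetate (DCFH-DA) probe against a negative-control culture, and was also run with metal cations present.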

Trypanosoma cruzi [14] = test: Induction of ROS production in Trypanosoma cruzi epimastigotes by DCFH-DA staining based flow cytometry analysis; format: functional, organism-based; method in brief: as §3
Leishmania infantum [15] = test: Antileishmanial activity against Leishmania infantum promastigotes assessed as decrease in IC50 in presence of copper(II); format: functional, organism-based
Method in brief: (§4)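 Parasite proliferation was run in the presence of copper(II), iron(III) or zinc(II) salts, each at 1 μM.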

Leishmania infantum [16] = test: Antileishmanial activity against Leishmania infantum promastigotes assessed as decrease in IC50 in presence of iron(III); format: functional, organism-based; method in brief: as §4
Leishmania infantum [17] = test: Antileishmanial activity against Leishmania infantum promastigotes assessed as decrease in IC50 in presence of zinc(II); format: functional, organism-based; method in brief: as §4
Trypanosoma cruzi [18] = test: […] activity against Trypanosoma cruzi epimastigotes assessed as change in parasites in presence of copper(II); format: functional, organism-based; method in brief: as §4
Trypanosoma cruzi [19] = test: […] activity against Trypanosoma cruzi epimastigotes assessed as change in parasites in presence of iron(III); format: functional, organism-based; method in brief: as §4
Trypanosoma cruzi [20] = test: […] activity against Trypanosoma cruzi epimastigotes assessed as change in parasites in presence of zinc(II); format: functional, organism-based; method in brief: as §4
Leishmania infantum [21] = test: Induction of ROS production in Leishmania infantum promastigotes in presence of Zn2+; format: functional, organism-based; method in brief: as §3
Leishmania infantum [22] = test: Induction of ROS production in Leishmania infantum promastigotes in presence of Cu2+; format: functional, organism-based; method in brief: as §3
Leishmania infantum [23] = test: Induction of ROS production in Leishmania infantum promastigotes in presence of Fe3+; format: functional, organism-based; method in brief: as §3
Trypanosoma cruzi [24] = test: Induction of ROS production in Trypanosoma cruzi epimastigotes in presence of Zn2+; format: functional, organism-based; method in brief: as §3
Trypanosoma cruzi [25] = test: Induction of ROS production in Trypanosoma cruzi epimastigotes in presence of Cu2+; format: functional, organism-based; method in brief: as §3
Trypanosoma cruzi [26] = test: Induction of ROS production in Trypanosoma cruzi epimastigotes in presence of Fe3+; format: functional, organism-based; method in brief: as §3
[27] = Mutagenicity in Salmonella typhimurium TA98 assessed as number of revertant colonies at 90 uM by Ames test (reference value: 4); format: toxicity; details: salmonella enterica subsp. enterica […]
Method in brief: (§5)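 Ames reverse-mutation assay in Salmonella typhimurium TA 98. Revertant colonies were counted at five escalating dose levels alongside a zero-dose (spontaneous revertant) negative control and a 4-nitro-o-phenylenediamine positive control. A compound was called mutagenic when revertants exceeded twice the negative control at two consecutive dose levels.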

[28] = Mutagenicity in Salmonella typhimurium TA98 assessed as number of revertant colonies at 270 uM by Ames test (reference value: 4); format: toxicity; details: salmonella enterica subsp. enterica […]; method in brief: as §5
[29] = Mutagenicity in Salmonella typhimurium TA98 assessed as number of revertant colonies at 830 uM by Ames test (reference value: 4); format: toxicity; details: salmonella enterica subsp. enterica […]; method in brief: as §5
[30] = Mutagenicity in Salmonella typhimurium TA98 assessed as number of revertant colonies at 2500 uM by Ames test (reference value: 4); format: toxicity; details: salmonella enterica subsp. enterica […]; method in brief: as §5
[31] = Mutagenicity in Salmonella typhimurium TA98 assessed as number of revertant colonies at 7500 uM by Ames test (reference value: 4); format: toxicity; details: salmonella enterica subsp. enterica […]; method in brief: as §5
Leishmania infantum [32] = test: Antileishmanial activity against Leishmania infantum promastigotes in presence of FA; format: functional, organism-based
Trypanosoma cruzi [33] = test: Antitrypanosomal activity against of Trypanosoma cruzi epimastigotes in presence of FA; format: functional, organism-based
Leishmania infantum [34] = test: Antileishmanial activity against Leishmania infantum promastigotes assessed as increase in IC50 in presence of FA; format: functional
Trypanosoma cruzi [35] = test: Antitrypanosomal activity against of Trypanosoma cruzi epimastigotes assessed as increase in IC50 in presence of FA; format: functional

O=[N+]([O-])c1ccc(/C=N/N=c2\[nH]c(-c3cccc(Cl)c3)nc3ccccc23)o1
IC50 (Leishmania infantum [1]): 0.77 µM
IC50 (Trypanosoma cruzi [2]): 0.77 µM
solubility [3]: 7.11 µM (≈ 2.8 µg/mL)
CC50 [4]: 41.6 µM
selectivity ratio [5]: 54
selectivity ratio [6]: 60.2
IC50 (Leishmania infantum [7]): 0.89 µM
selectivity ratio [8]: 46.7
Activity (Leishmania infantum [9]): Dose-Dependent Effect
Activity (Trypanosoma cruzi [10]): Dose-Dependent Effect
Activity (Leishmania infantum [11]): 2 µM
Activity (Trypanosoma cruzi [12]): 1 µM
Activity (Leishmania infantum [13]): Active
Activity (Trypanosoma cruzi [14]): Active
Activity (Leishmania infantum [15]): Active
Activity (Leishmania infantum [16]): Active
Activity (Leishmania infantum [17]): Active
Activity (Trypanosoma cruzi [18]): inactive
Activity (Trypanosoma cruzi [19]): inactive
Activity (Trypanosoma cruzi [20]): inactive
Activity (Leishmania infantum [21]): Active
Activity (Leishmania infantum [22]): Active
Activity (Leishmania infantum [23]): Active
Activity (Trypanosoma cruzi [24]): Active
Activity (Trypanosoma cruzi [25]): Active
Activity (Trypanosoma cruzi [26]): Active
Activity [27]: 3
Activity [28]: 10
Activity [29]: 9.5
Activity [30]: 10.5
Activity [31]: 9.5

O=[N+]([O-])c1ccc(/C=N/N=c2\[nH]c(-c3cccc(Br)c3)nc3ccccc23)o1
IC50 (Leishmania infantum [1]): > 25 µM
IC50 (Trypanosoma cruzi [2]): > 25 µM
solubility [3]: 5.67 µM (≈ 2.48 µg/mL)

Cc1ccc(-c2nc3ccccc3c(=O)[nH]2)cc1
IC50 (Leishmania infantum [1]): 5.23 µM
IC50 (Trypanosoma cruzi [2]): > 25 µM

Cc1ccc(-c2nc3ccccc3/c(=N/N=C/c3ccc([N+](=O)[O-])o3)[nH]2)cc1
IC50 (Leishmania infantum [1]): > 25 µM
IC50 (Trypanosoma cruzi [2]): > 25 µM
solubility [3]: 7.23 µM (≈ 2.7 µg/mL)

CC1CS(=O)(=O)CCN1/N=C/c1ccc([N+](=O)[O-])o1 (configuration not stated) [NIFURTIMOX]
selectivity ratio [6]: 36.3

NNc1nc(-c2ccc(Br)cc2)nc2ccccc12
IC50 (Leishmania infantum [1]): 2.13 µM
IC50 (Trypanosoma cruzi [2]): 14.3 µM
IC50 (Leishmania infantum [32]): 2.83 µM
IC50 (Trypanosoma cruzi [33]): 25.2 µM
Activity (Leishmania infantum [34]): 33%
Activity (Trypanosoma cruzi [35]): 48%

Fc1ccc(-c2nc3ccccc3/c(=N/N=C/c3ccco3)[nH]2)cc1
IC50 (Leishmania infantum [1]): 9.07 µM
IC50 (Trypanosoma cruzi [2]): 9.07 µM
solubility [3]: 7.87 µM (≈ 2.62 µg/mL)
CC50 [4]: 119 µM
selectivity ratio [5]: 13.1
selectivity ratio [6]: 5.7
IC50 (Leishmania infantum [7]): 11.1 µM
selectivity ratio [8]: 10.7
IC50 (Trypanosoma cruzi [33]): 33.1 µM
Activity (Leishmania infantum [34]): 41%
Activity (Trypanosoma cruzi [35]): 37%
Activity (Leishmania infantum [9]): inactive
Activity (Trypanosoma cruzi [10]): inactive
Activity (Leishmania infantum [13]): inactive
Activity (Trypanosoma cruzi [14]): inactive

NNc1nc(-c2ccc(F)cc2)nc2ccccc12
IC50 (Leishmania infantum [1]): 5.01 µM
IC50 (Trypanosoma cruzi [2]): 17.9 µM

NNc1nc(-c2ccc(Cl)cc2)nc2ccccc12
IC50 (Leishmania infantum [1]): 1.56 µM
IC50 (Trypanosoma cruzi [2]): 11.5 µM
IC50 (Leishmania infantum [32]): 2.05 µM
IC50 (Trypanosoma cruzi [33]): 19.1 µM
Activity (Leishmania infantum [34]): 31%
Activity (Trypanosoma cruzi [35]): 42%
Activity (Leishmania infantum [9]): Dose-Dependent Effect
Activity (Trypanosoma cruzi [10]): Dose-Dependent Effect
Activity (Leishmania infantum [11]): >4 µM
Activity (Trypanosoma cruzi [12]): >2 µM
Activity (Leishmania infantum [13]): inactive
Activity (Trypanosoma cruzi [14]): inactive

O=[N+]([O-])c1ccc(/C=N/N=c2\[nH]c(-c3ccccc3)nc3ccccc23)o1
IC50 (Leishmania infantum [1]): 0.88 µM
IC50 (Trypanosoma cruzi [2]): 0.63 µM
solubility [3]: 7.99 µM (≈ 2.87 µg/mL)
CC50 [4]: 15.1 µM
selectivity ratio [5]: 17.1
selectivity ratio [6]: 23.9
IC50 (Leishmania infantum [7]): 0.93 µM
selectivity ratio [8]: 16.2
Activity (Leishmania infantum [15]): Active
Activity (Leishmania infantum [16]): Active
Activity (Leishmania infantum [17]): Active
Activity (Trypanosoma cruzi [18]): inactive
Activity (Trypanosoma cruzi [19]): inactive
Activity (Trypanosoma cruzi [20]): inactive
Activity (Leishmania infantum [21]): Active
Activity (Leishmania infantum [22]): Active
Activity (Leishmania infantum [23]): Active
Activity (Trypanosoma cruzi [24]): Active
Activity (Trypanosoma cruzi [25]): Active
Activity (Trypanosoma cruzi [26]): Active

O=c1[nH]c(-c2ccc(Cl)cc2)nc2ccccc12
IC50 (Leishmania infantum [1]): 4.88 µM
IC50 (Trypanosoma cruzi [2]): 18.1 µM
IC50 (Leishmania infantum [32]): 6.22 µM
IC50 (Trypanosoma cruzi [33]): 24.2 µM
Activity (Leishmania infantum [34]): 27%
Activity (Trypanosoma cruzi [35]): 34%
Activity (Leishmania infantum [9]): inactive
Activity (Trypanosoma cruzi [10]): inactive
Activity (Leishmania infantum [13]): inactive
Activity (Trypanosoma cruzi [14]): inactive

O=c1[nH]c(-c2ccc(Br)cc2)nc2ccccc12
IC50 (Leishmania infantum [1]): 6.89 µM
IC50 (Trypanosoma cruzi [2]): 19.8 µM
